In ChEMBL document CHEMBL3352209, “Chroman-4-one- and chromone-based sirtuin 2 inhibitors with antiproliferative properties in cancer cells” (J Med Chem, 2014):
Values belong to the compound of their own block, whether it stands above or below them. Calls of active or inactive are those of the source. The calls are words filed in the database; no cut-off is given here.

Legend:
[1] = biological target: T1, NAD-dependent protein deacetylase sirtuin-2 (Homo sapiens) (UniProt Q8IXJ6); test: Inhibition of recombinant GST-tagged sirtuin-2 (unknown origin) using KI179 as substrate at 200 uM after 1 hr by fluorescence assay
T1 sequence (whole entry): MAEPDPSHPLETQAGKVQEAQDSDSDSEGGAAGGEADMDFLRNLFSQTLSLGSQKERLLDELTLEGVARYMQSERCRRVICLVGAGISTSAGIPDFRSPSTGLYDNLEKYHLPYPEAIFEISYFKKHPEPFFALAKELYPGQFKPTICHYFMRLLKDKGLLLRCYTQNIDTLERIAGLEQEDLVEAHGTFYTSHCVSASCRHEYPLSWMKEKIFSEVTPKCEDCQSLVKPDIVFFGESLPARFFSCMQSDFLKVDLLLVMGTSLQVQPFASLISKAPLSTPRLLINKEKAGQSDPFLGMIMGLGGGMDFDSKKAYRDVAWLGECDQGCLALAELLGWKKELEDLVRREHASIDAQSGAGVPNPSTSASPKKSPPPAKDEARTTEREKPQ
In short: (§1)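 Recombinant GST-SIRT2 with Fluor de Lys KI179 acetyl-peptide at 0.7 Km (Km 198 μM) and NAD+ at 0.9 Km in HDAC buffer with 1 mg/mL BSA. Compound in DMSO (5% v/v) preincubated 5 min at room temperature, enzyme added, 1 h at 37 °C; developer plus 2 mM nicotinamide 45 min at 37 °C; fluorescence ex 370/em 460 nm. Single-point inhibition at 200 μM, n = 3; IC50 with 95% CI where inhibition >80%.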

[2] = biological target: T2, NAD-dependent protein deacetylase sirtuin-2 (Homo sapiens, UniProt Q8IXJ6); test: Inhibition of recombinant GST-tagged sirtuin-2 (unknown origin) using KI179 as substrate after 1 hr by fluorescence assay; in short: as §1
T2 sequence (Q8IXJ6 whole entry): T1 sequence (whole entry)

A549 [3] = test: Antiproliferative activity against human A549 cells at 1 to 100 uM after 48 hrs by sulforhodamine B assay; format: functional, cell-based
In short: (§2)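 A549 and MCF-7 cells (DMEM, 10% FCS, penicillin/streptomycin, 37 °C, 5% CO2) seeded 3000 cells/well 24 h before dosing; 0–100 μM compound or 0.5% DMSO vehicle for 48 h (A549) or 72 h (MCF-7). Growth read by sulforhodamine B staining; mean ± SEM of two to three independent experiments; ANOVA with Tukey test.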

MCF7 [4] = test: Antiproliferative activity against human MCF7 cells at 1 to 100 uM after 72 hrs by sulforhodamine B assay; format: functional, cell-based; in short: as §2
A549 [5] = test: Antiproliferative activity against human A549 cells at 10 uM after 48 hrs by sulforhodamine B assay; format: functional, cell-based
A549 [6] = test: Antiproliferative activity against human A549 cells at >=50 uM after 48 hrs by sulforhodamine B assay; format: functional, cell-based
MCF7 [7] = test: Antiproliferative activity against human MCF7 cells at >=50 uM after 48 hrs by sulforhodamine B assay; format: functional, cell-based
MCF7 [8] = test: Cytotoxicity against human MCF7 cells at 100 uM after 18 hrs; format: cell-based; settings: mcf7, 18 h
A549 [9] = test: Cell cycle arrest in human A549 cells assessed as accumulation at G1/G0 phase at 50 uM after 18 hrs by propidium iodide staining-based flow cytometry; format: functional
In short: (§3)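 A549 or MCF-7 cells seeded 0.6 × 10⁶/well 6 h before exposure to compound or 0.5% DMSO vehicle for 18 h. DNA content measured by propidium iodide staining and flow cytometry, giving percent of cells in G1/G0, S and G2/M; mean ± SEM of two to four independent experiments; one-way ANOVA with Tukey test.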

MCF7 [10] = test: Cell cycle arrest in human MCF7 cells assessed as accumulation at G1/G0 phase at 50 uM after 18 hrs by propidium iodide staining-based flow cytometry; format: functional; in short: as §3
A549 [11] = test: Induction of apoptosis in human A549 cells at 50 uM after 18 hrs by propidium iodide staining-based flow cytometry; format: functional, cell-based
MCF7 [12] = test: Induction of apoptosis in human MCF7 cells at 50 uM after 18 hrs by propidium iodide staining-based flow cytometry; format: functional, cell-based
[13] = biological target: T1, NAD-dependent protein deacetylase sirtuin-2 (Homo sapiens); test: Inhibition of SIRT2 in human MCF7 cells assessed as alpha-tubulin acetylation after 6 to 18 hrs by Western blotting analysis; format: cell-based
In short: (§4)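 MCF-7 cells seeded 10⁵/well, dosed 24 h later with compound plus 40 nM Trichostatin A, or 0.5% DMSO, for 6 or 18 h. Lysates separated by SDS-PAGE and blotted with acetylated α-tubulin and total α-tubulin mouse monoclonals, HRP anti-mouse and ECL detection; mean ± SEM of three independent experiments.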

[14] = biological target: T1, NAD-dependent protein deacetylase sirtuin-2 (Homo sapiens); settings: MCF7, 25 to 100 uM
MCF7 [15] = test: Antiproliferative activity against human MCF7 cells at 10 uM after 72 hrs by sulforhodamine B assay
[16] = biological target: T1, NAD-dependent protein deacetylase sirtuin-2 (Homo sapiens); test: Inhibition of sirtuin-2 (unknown origin) by SIRTainty assay in presence of NAD+; settings: concentration not given here
In short: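 SIRT2 run in the SIRTainty kit, which uses nicotinamidase to detect nicotinamide released from NAD+, with and without NAD+. Fluorescence ex 405/em 460 nm, given as percent inhibition of the NAD+-dependent signal.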

[17] = biological target: T1, NAD-dependent protein deacetylase sirtuin-2 (Homo sapiens); test: Inhibition of SIRT2 in human MCF7 cells assessed as alpha-tubulin acetylation at 50 to 100 uM after 18 hrs by Western blotting analysis; format: cell-based; in short: as §4
MCF7 [18] = test: Cell cycle arrest in human MCF7 cells assessed as accumulation at G1/G0 phase at 100 uM after 18 hrs by propidium iodide staining-based flow cytometry; format: functional; in short: as §3
A549 [19] = test: Cell cycle arrest in human A549 cells assessed as accumulation at G1/G0 phase at 100 uM after 18 hrs by propidium iodide staining-based flow cytometry; format: functional; in short: as §3
A549 [20] = test: Cell cycle arrest in human A549 cells assessed as reduction in G2 phase at 100 uM after 18 hrs by propidium iodide staining-based flow cytometry; format: functional; in short: as §3
A549 [21] = test: Induction of apoptosis in human A549 cells at 100 uM after 18 hrs by propidium iodide staining-based flow cytometry; format: functional, cell-based
MCF7 [22] = test: Induction of apoptosis in human MCF7 cells at 100 uM after 18 hrs by propidium iodide staining-based flow cytometry; format: functional, cell-based

SMILES: CNC(=O)CCCC1CC(=O)c2cc(Cl)cc(Br)c2O1 (stereo unspecified)
- inhibition [1]: 39%

SMILES: CC(C)NC(=O)CCCC1CC(=O)c2cc(Cl)cc(Br)c2O1 (stereo unspecified)
- inhibition [1]: 23%

SMILES: CN(C)C(=O)CCCC1CC(=O)c2cc(Cl)cc(Br)c2O1 (stereo unspecified)
- inhibition [1]: 53%

SMILES: O=C1CC(CCCN2CCCCC2)Oc2c(Br)cc(Cl)cc21 (stereo unspecified)
- inhibition [16]: 40%

SMILES: O=C1CC(CCCCCO)Oc2c(Br)cc(Cl)cc21 (stereo unspecified)
- inhibition [1]: 67%

SMILES: O=C(O)CCCC1CC(=O)c2cc(Cl)cc(Br)c2O1 (stereo unspecified)
- inhibition [1]: 7.6%

SMILES: Cc1noc(CCC2CC(=O)c3cc(Cl)cc(Br)c3O2)n1 (stereo unspecified)
- inhibition [1]: 77%
- IC50 [2]: 12.2 µM
- growth inhibition (GI) (A549 [3]): Active
- growth inhibition (GI) (MCF7 [4]): Active
- inhibition [17]: Active
- Activity (MCF7 [18]): Active
- Activity (A549 [19]): Active
- Activity (A549 [20]): Active
- Activity (A549 [21]): inactive
- Activity (MCF7 [22]): inactive
- inhibition [13]: Dose-dependent effect

SMILES: O=C1CC(CCCCO)Oc2c(Br)cc(Cl)cc21 (stereo unspecified)
- inhibition [1]: 52%

SMILES: CCCCCC1CC(=O)c2cc(Br)ccc2O1 (stereo unspecified)
- inhibition [1]: 69%

SMILES: O=C1CC(CCCO)Oc2c(Br)cc(Cl)cc21 (stereo unspecified)
- inhibition [1]: 18%

SMILES: COCCOCC1CC(=O)c2cc(Cl)cc(Br)c2O1 (stereo unspecified)
- inhibition [1]: 33%

SMILES: CCCCCC1CC(=O)c2cc(Br)cc(Cl)c2O1 (stereo unspecified)
- inhibition [1]: 96%
- IC50 [2]: 1.8 µM

SMILES: Cc1noc(CCCC2CC(=O)c3cc(Cl)cc(Br)c3O2)n1 (stereo unspecified)
- inhibition [1]: 49%

SMILES: COC(=O)CCCC1CC(=O)c2cc(Cl)cc(Br)c2O1 (stereo unspecified)
- inhibition [1]: 90%
- IC50 [2]: 2 µM

SMILES: O=C1CC(CCCN2CCOCC2)Oc2c(Br)cc(Cl)cc21 (stereo unspecified)
- inhibition [16]: 17%

Continued, in another order:

- inhibition [1]: 76%
SMILES: N/C=C1\C(=O)c2cc(Cl)cc(Br)c2OC1CCc1ccccc1 (stereo unspecified)

- inhibition [1]: 73%
SMILES: O=C1CC(CCc2ccncc2)Oc2c(Br)cc(Cl)cc21 (stereo unspecified)

- inhibition [1]: 86%
- IC50 [2]: 3.7 µM
- inhibition [13]: Dose-dependent effect
- inhibition [14]: Active
SMILES: O=C1CC(CCc2cccnc2)Oc2c(Br)cc(Cl)cc21 (stereo unspecified)
- growth inhibition (GI) (A549 [3]): Active
- growth inhibition (GI) (MCF7 [4]): Active
- growth inhibition (GI) (A549 [5]): Active
- growth inhibition (GI) (A549 [6]): Active
- growth inhibition (GI) (MCF7 [7]): Active
- Activity (MCF7 [8]): Toxic
- Activity (A549 [9]): Active
- Activity (MCF7 [10]): Active
- Activity (A549 [11]): inactive
- Activity (MCF7 [12]): inactive
- growth inhibition (GI) (MCF7 [15]): Active

- inhibition [1]: 39%
SMILES: O=C(CCCC1CC(=O)c2cc(Cl)cc(Br)c2O1)NCc1ccccc1 (stereo unspecified)

- inhibition [1]: 50%
SMILES: N#Cc1c(CCc2ccccc2)oc2c(Br)cc(Cl)cc2c1=O

- inhibition [1]: 56%
SMILES: O=C1CC(CCc2ccc3ncccc3c2)Oc2c(Br)cc(Cl)cc21 (stereo unspecified)

- inhibition [1]: 81%
- IC50 [2]: 28.7 µM
SMILES: CC(=O)Nc1c(CCc2ccccc2)oc2c(Br)cc(Cl)cc2c1=O

- inhibition [1]: 79%
SMILES: Nc1c(CCc2ccccc2)oc2c(Br)cc(Cl)cc2c1=O

- inhibition [1]: 6.8%
SMILES: O=C(O)CCC1CC(=O)c2cc(Cl)cc(Br)c2O1 (stereo unspecified)

- inhibition [1]: 59%
SMILES: O=C1CC(CCc2ccc3[nH]c(=O)ccc3c2)Oc2c(Br)cc(Cl)cc21 (stereo unspecified)

- inhibition [1]: 0.2%
SMILES: CNC(=O)CCC1CC(=O)c2cc(Cl)cc(Br)c2O1 (stereo unspecified)

- inhibition [1]: 80%
- IC50 [2]: 9.6 µM
SMILES: COC(=O)CCC1CC(=O)c2cc(Cl)cc(Br)c2O1 (stereo unspecified)

- inhibition [1]: 74%
SMILES: O=C1CC(CCc2ccccn2)Oc2c(Br)cc(Cl)cc21 (stereo unspecified)
